{"data": "Published values gathered from unrelated publications", "target": "Calcium/calmodulin-dependent protein kinase type II subunit alpha (CAMK2A, Homo sapiens, UniProt Q9UQM7)", "note": "Protocols differ between the studies behind these lines."}
{"SMILES": "CN(CCCC(F)(F)F)c1nccc(-c2cnn3ncccc23)n1", "observed": "binding", "tested at": "1 µM", "remaining binding": "91%"}
{"SMILES": "CCOC(=O)c1cc2cc(-c3cc(C(=O)NCc4ccc(C(=O)O)cc4)nn3C)ccc2[nH]1", "observed": "cell-free assay", "technique": "competition with immobilised ligand", "tested at": "0.1 µM", "remaining binding": "76%"}
{"SMILES": "O=C(c1ccc(Nc2nccc(-c3cc4ccccc4s3)n2)cc1)N1CCC(N2CCCC2)CC1", "observed": "binding", "technique": "competition with immobilised ligand", "tested at": "1 µM", "remaining binding": "95%"}
{"SMILES": "CN(C(=O)c1ccccc1)c1cc(N(C)c2ccc3c(c2)CCc2ccc(C(=O)NCCN4CCOCC4)cc2C3=O)ccc1F", "observed": "cell-free assay", "technique": "competition with immobilised ligand", "tested at": "1 µM", "remaining binding": "86%"}
{"SMILES": "COc1cnc(Nc2cccc(S(N)(=O)=O)c2)nc1N1CCN(c2ccccc2)C(=O)C1", "observed": "binding", "technique": "competition with immobilised ligand", "tested at": "1 µM", "remaining binding": "100%"}
{"SMILES": "CN(C)c1nccc(-c2cnn3ncccc23)n1", "observed": "binding", "tested at": "1 µM", "remaining binding": "62%"}
{"SMILES": "NS(=O)(=O)c1cc(NC(=O)Cc2ccccc2)ccc1Oc1cccc(Cl)c1", "observed": "cell-free assay", "technique": "competition with immobilised ligand", "tested at": "1 µM", "remaining binding": "96%"}
{"SMILES": "COc1cnc(Nc2cccc(S(N)(=O)=O)c2)nc1N1CCN(c2ccccc2)CC1", "observed": "binding", "technique": "competition with immobilised ligand", "tested at": "1 µM", "remaining binding": "87%"}
{"SMILES": "C[C@H]1CCN(c2nccc(-c3cnn4ncccc34)n2)C1", "observed": "binding", "tested at": "1 µM", "remaining binding": "91%"}
{"SMILES": "O=C(NCCCN1CCOCC1)c1ccc(Nc2ncc(Cl)c(-c3ccc(Cl)s3)n2)cc1", "observed": "binding", "technique": "competition with immobilised ligand", "tested at": "1 µM", "remaining binding": "91%"}
{"SMILES": "CN(C)c1nccc(-c2cnc3ncccn23)n1", "observed": "binding", "tested at": "1 µM", "remaining binding": "92%"}
{"SMILES": "O=C(NC[C@@H]1[C@H]2CN(C(=O)OCc3cc(C(F)(F)F)cc(C(F)(F)F)c3)C[C@@H]12)c1ccc2[nH]nnc2c1", "observed": "cell-free assay", "technique": "competition with immobilised ligand", "tested at": "1 µM", "remaining binding": "91%"}
{"SMILES": "O=C(Nc1c[nH]nc1C(=O)NC1CCNCC1)c1cc(F)cc(F)c1", "observed": "binding", "technique": "competition with immobilised ligand", "tested at": "1 µM", "remaining binding": "100%"}
{"SMILES": "FC(F)(F)Oc1cccc(-c2cnc3ccc(-c4ccncc4)nn23)c1", "observed": "cell-free assay", "technique": "competition with immobilised ligand", "tested at": "5 µM", "remaining binding": "14%"}
{"SMILES": "C=CC(=O)N1CCC(C(=O)NCC(=O)N2CCN(c3nc(-c4cnc(N)nc4C(F)F)nc(N4CCOCC4)n3)CC2)CC1", "observed": "binding", "technique": "competition with immobilised ligand", "tested at": "1 µM", "remaining binding": "96%"}
{"SMILES": "COc1ccc2c(c1)O[C@H](c1ccc(OC)c(OC)c1)C[C@@H]2NC(=O)C1(c2ccc3c(c2)OC(F)(F)O3)CC1", "observed": "cell-free assay", "technique": "competition with immobilised ligand", "tested at": "1 µM", "remaining binding": "100%"}
{"SMILES": "Nc1ncc2c(n1)-c1c([nH]c3ccc(C#CC4CC4)cc13)CCCC2", "observed": "binding", "technique": "competition with immobilised ligand", "tested at": "1 µM", "remaining binding": "100%"}
{"SMILES": "N[C@H]1CCN(c2nccc(-c3cnn4ncccc34)n2)C1", "observed": "binding", "tested at": "1 µM", "remaining binding": "100%"}
{"SMILES": "O=C(Nc1cnc(Oc2ccc(F)cc2)nc1)N1CCc2ncccc2[C@@H]1c1ccc(F)cc1", "observed": "cell-free assay", "technique": "competition with immobilised ligand", "tested at": "1 µM", "remaining binding": "92%"}
{"SMILES": "Cc1cnc(Nc2ccc(C(=O)N3CCC(N4CCCC4)CC3)cc2)nc1-c1cc2ccccc2s1", "observed": "binding", "technique": "competition with immobilised ligand", "tested at": "1 µM", "remaining binding": "58%"}
{"SMILES": "CCN1CCN(Cc2ccc(C(=O)Nc3ccc(C)c(Oc4ccc5c(c4)CC(=O)N5)c3)cc2C(F)(F)F)CC1", "observed": "binding", "technique": "competition with immobilised ligand", "tested at": "1 µM", "remaining binding": "100%"}
{"SMILES": "CN(C)c1ncc(F)c(-c2cnn3ncccc23)n1", "observed": "binding", "tested at": "1 µM", "remaining binding": "63%"}
